According to ChEMBL document CHEMBL1154899, “Synthesis and biological evaluation of caffeic acid 3,4-dihydroxyphenethyl ester” (J Nat Prod, 2010):
In brackets after ≈: the same amount, converted by molar mass.

Columns and labels:
Assay type in all cases: functional
TK-10 [1] = assay: Antiproliferative activity against human TK10 cells assessed as cell growth at 500 uM by SRB assay; conditions: read-out: Activity
SNB-19 = assay: Antiproliferative activity against human SNB19 cells assessed as cell growth at 0.5 uM by SRB assay; conditions: read-out: Activity
HOP-92 = assay: Antiproliferative activity against human HOP92 cells assessed as cell growth at 5 uM by SRB assay; conditions: read-out: Activity
TK-10 [2] = assay: Antiproliferative activity against human TK10 cells assessed as cell growth at 0.5 uM by SRB assay; conditions: read-out: Activity
BT-549 = assay: Antiproliferative activity against human BT549 cells assessed as cell growth at 5 uM by SRB assay; conditions: read-out: Activity
HL-60(TB) = assay: Antiproliferative activity against human HL-60(TB) cells by SRB assay
NCI-H322M = assay: Antiproliferative activity against human NCI-H322M cells assessed as cell growth at 0.5 uM by SRB assay; conditions: read-out: Activity
CCRF-CEM = assay: Antiproliferative activity against human CCRF-CEM cells assessed as cell growth at 5 uM by SRB assay; conditions: read-out: Activity
SK-OV-3 = assay: Antiproliferative activity against human SKOV3 cells assessed as cell growth at 50 uM by SRB assay; conditions: read-out: Activity
A549 = assay: Antiproliferative activity against human A549 cells by SRB assay
ACHN = assay: Antiproliferative activity against human ACHN cells assessed as cell growth at 500 uM by SRB assay; conditions: read-out: Activity
Malme-3M [3] = assay: Antiproliferative activity against human MALME-3M cells assessed as cell growth at 500 uM by SRB assay; conditions: read-out: Activity
UACC-62 = assay: Antiproliferative activity against human UACC62 cells assessed as cell growth at 50 uM by SRB assay; conditions: read-out: Activity
HCT-116 [4] = assay: Antiproliferative activity against human HCT116 cells assessed as cell growth at 5 uM by SRB assay; conditions: read-out: Activity
TK-10 [5] = assay: Antiproliferative activity against human TK10 cells assessed as cell growth at 5 mM by SRB assay; conditions: read-out: Activity
DU-145 = assay: Antiproliferative activity against human DU145 cells by SRB assay
A498 [6] = assay: Antiproliferative activity against human A498 cells assessed as cell growth at 500 uM by SRB assay; conditions: read-out: Activity
COLO 205 [7] = assay: Antiproliferative activity against human COLO205 cells by SRB assay
EKVX [8] = assay: Antiproliferative activity against human EKVX cells assessed as cell growth at […] by SRB assay; conditions: read-out: Activity
NCI-H522 [9] = assay: Antiproliferative activity against human NCI-H522 cells assessed as cell growth at 5 uM by SRB assay; conditions: read-out: Activity
NCI-H522 [10] = assay: Antiproliferative activity against human NCI-H522 cells assessed as cell growth at 50 uM by SRB assay; conditions: read-out: Activity
SNB-75 = assay: Antiproliferative activity against human SNB75 cells assessed as cell growth at 500 uM by SRB assay; conditions: read-out: Activity
SF-295 = assay: Antiproliferative activity against human SF295 cells assessed as cell growth at 0.5 uM by SRB assay; conditions: read-out: Activity
Malme-3M [11] = assay: Antiproliferative activity against human MALME-3M cells assessed as cell growth at 5 uM by SRB assay; conditions: read-out: Activity
Malme-3M [12] = assay: Antiproliferative activity against human MALME-3M cells by SRB assay
SK-MEL-2 = assay: Antiproliferative activity against human SK-MEL-2 cells assessed as cell growth at 5 uM by SRB assay; conditions: read-out: Activity
OVCAR-5 = assay: Antiproliferative activity against human OVCAR5 cells at 50 uM by SRB assay
786-0 = assay: Antiproliferative activity against human 786-0 cells assessed as cell growth at 50 uM by SRB assay; conditions: read-out: Activity
SN12C = assay: Antiproliferative activity against human SN12C cells by SRB assay
HCT-116 [13] = assay: Antiproliferative activity against human HCT116 cells by SRB assay
A498 [14] = assay: Antiproliferative activity against human A498 cells assessed as cell growth at 0.5 uM by SRB assay; conditions: read-out: Activity
COLO 205 [15] = assay: Antiproliferative activity against human COLO205 cells assessed as cell growth at 0.5 uM by SRB assay; conditions: read-out: Activity
UO-31 = assay: Antiproliferative activity against human UO31 cells assessed as cell growth at 500 uM by SRB assay; conditions: read-out: Activity
U-251 = assay: Antiproliferative activity against human U251 cells assessed as cell growth at 5 uM by SRB assay; conditions: read-out: Activity
[16] = Antiproliferative activity against human Hs 578T cells assessed as cell growth at 0.5 uM by SRB assay; conditions: read-out: Activity
MDA-MB-435 = assay: Antiproliferative activity against human MDA-MB-435 cells assessed as cell growth at 50 uM by SRB assay; conditions: read-out: Activity
[17] = system: Radical scavenging activity; assay: Antioxidant activity assessed as DPPH radical scavenging activity after 20 mins
Summary of the method: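 Test solution at several concentrations (100 µL) mixed with 900 µL of 0.04 mg/mL DPPH in methanol, held 20 min at room temperature, absorbance read at 517 nm. Inhibition % = [(Ac − As)/Ac] × 100, with a blank holding 100 µL methanol in place of sample. Inhibition plotted against concentration; EC50 (mean ± SD) from linear regression of three determinations.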

COLO 205 [18] = assay: Antiproliferative activity against human COLO205 cells assessed as cell growth at 50 uM by SRB assay; conditions: read-out: Activity
EKVX [19] = assay: Antiproliferative activity against human EKVX cells assessed as cell growth at 50 uM by SRB assay; conditions: read-out: Activity
HCT-116 [20] = assay: Antiproliferative activity against human HCT116 cells assessed as cell growth at 50 uM by SRB assay; conditions: read-out: Activity
RXF 393 = assay: Antiproliferative activity against human RXF393 cells assessed as cell growth at 50 uM by SRB assay; conditions: read-out: Activity
[21] = read-out: LC50 (the source's name)
[22] = read-out: pLC50 (the source's name) (converted)

## O=C(/C=C/c1ccc(O)c(O)c1)OCCc1ccc(O)c(O)c1
TK-10 [1]
  growth at 500 µM: 81%
SNB-19
  growth at 0.5 µM: 93%
HOP-92
  growth at 5 µM: 60%
TK-10 [2]
  growth at 0.5 µM: 92%
BT-549
  growth at 5 µM: 100%
HL-60(TB); read-out: GI50
  GI50: 2.54 µM
HL-60(TB); [21]
  CC50: > 50 µM
HL-60(TB); read-out: TGI
  TGI: 17.7 µM
HL-60(TB); read-out: pGI50 (converted)
  GI50: 2.63 µM
HL-60(TB); [22]
  CC50: > 50.1 µM
HL-60(TB); read-out: pTGI (converted)
  TGI: 17.8 µM
NCI-H322M
  growth at 0.5 µM: 90%
CCRF-CEM
  growth at 5 µM: 99%
SK-OV-3
  growth at 50 µM: 88%
A549; read-out: GI50
  GI50: 17.7 µM
A549; [21]
  CC50: > 50 µM
A549; read-out: TGI
  TGI: > 50 µM
A549; read-out: pGI50 (converted)
  GI50: 17.8 µM
A549; [22]
  CC50: > 50.1 µM
A549; read-out: pTGI
  TGI: > 50.1 µM
ACHN
  growth at 500 µM: 38%
Malme-3M [3]
  growth at 500 µM: 74%
UACC-62
  growth at 50 µM: 84%
HCT-116 [4]
  growth at 5 µM: 97%
TK-10 [5]
  growth at 5000 µM: 40%
DU-145; read-out: GI50
  GI50: 9.75 µM
DU-145; [21]
  CC50: > 50 µM
DU-145; read-out: pGI50 (converted)
  GI50: 9.77 µM
DU-145; [22]
  CC50: > 50.1 µM
DU-145; read-out: pTGI (converted)
  TGI: 30.2 µM
A498 [6]
  growth at 500 µM: 68%
COLO 205 [7]; read-out: GI50
  GI50: 18.8 µM
COLO 205 [7]; [21]
  CC50: > 50 µM
COLO 205 [7]; read-out: TGI
  TGI: > 50 µM
COLO 205 [7]; read-out: pGI50 (converted)
  GI50: 18.6 µM
COLO 205 [7]; [22]
  CC50: > 50.1 µM
COLO 205 [7]; read-out: pTGI
  TGI: > 50.1 µM
EKVX [8]
  growth: 19%
NCI-H522 [9]
  growth at 5 µM: 89%
NCI-H522 [10]
  growth at 50 µM: 77%
SNB-75
  growth at 500 µM: 58%
SF-295
  growth at 0.5 µM: 98%
Malme-3M [11]
  growth at 5 µM: 98%
Malme-3M [12]; read-out: GI50
  GI50: 18.6 µM
Malme-3M [12]; [21]
  CC50: > 50 µM
Malme-3M [12]; read-out: TGI
  TGI: > 50 µM
Malme-3M [12]; read-out: pGI50 (converted)
  GI50: 18.6 µM
Malme-3M [12]; [22]
  CC50: > 50.1 µM
Malme-3M [12]; read-out: pTGI
  TGI: > 50.1 µM
SK-MEL-2
  growth at 5 µM: 95%
OVCAR-5
  Activity: 97%
786-0
  growth at 50 µM: 94%
SN12C; read-out: GI50
  GI50: 9.09 µM
SN12C; [21]
  CC50: > 50 µM
SN12C; read-out: TGI
  TGI: > 50 µM
SN12C; read-out: pGI50 (converted)
  GI50: 9.12 µM
SN12C; [22]
  CC50: > 50.1 µM
SN12C; read-out: pTGI
  TGI: > 50.1 µM
HCT-116 [13]; read-out: GI50
  GI50: 11.2 µM
HCT-116 [13]; [21]
  CC50: > 50 µM
HCT-116 [13]; read-out: TGI
  TGI: > 50 µM
HCT-116 [13]; read-out: pGI50 (converted)
  GI50: 11.2 µM
HCT-116 [13]; [22]
  CC50: > 50.1 µM
HCT-116 [13]; read-out: pTGI
  TGI: > 50.1 µM
A498 [14]
  growth at 0.5 µM: 94%
COLO 205 [15]
  growth at 0.5 µM: 99%
UO-31
  growth at 500 µM: 23%
U-251
  growth at 5 µM: 97%
[16]
  growth at 0.5 µM: 83%
MDA-MB-435
  growth at 50 µM: 89%
[17]
  EC50: 4.7 µg/mL (≈ 14.9 µM)
COLO 205 [18]
  growth at 50 µM: 89%
EKVX [19]
  growth at 50 µM: 88%
HCT-116 [20]
  growth at 50 µM: 92%
RXF 393
  growth at 50 µM: 135%
